ChEMBL document CHEMBL3351530, “Analysis of subpocket selectivity and identification of potent selective inhibitors for matriptase and matriptase-2” (J Med Chem, 2014)

How the values were obtained:
[1] = target: T1, Transmembrane protease serine 6 (Homo sapiens, UniProt Q8IU80); assay: Inhibition of human recombinant matriptase-2 using Boc-Gln-Ala-Arg-AMC as substrate by microplate reader analysis
T1 sequence (Q8IU80 whole entry): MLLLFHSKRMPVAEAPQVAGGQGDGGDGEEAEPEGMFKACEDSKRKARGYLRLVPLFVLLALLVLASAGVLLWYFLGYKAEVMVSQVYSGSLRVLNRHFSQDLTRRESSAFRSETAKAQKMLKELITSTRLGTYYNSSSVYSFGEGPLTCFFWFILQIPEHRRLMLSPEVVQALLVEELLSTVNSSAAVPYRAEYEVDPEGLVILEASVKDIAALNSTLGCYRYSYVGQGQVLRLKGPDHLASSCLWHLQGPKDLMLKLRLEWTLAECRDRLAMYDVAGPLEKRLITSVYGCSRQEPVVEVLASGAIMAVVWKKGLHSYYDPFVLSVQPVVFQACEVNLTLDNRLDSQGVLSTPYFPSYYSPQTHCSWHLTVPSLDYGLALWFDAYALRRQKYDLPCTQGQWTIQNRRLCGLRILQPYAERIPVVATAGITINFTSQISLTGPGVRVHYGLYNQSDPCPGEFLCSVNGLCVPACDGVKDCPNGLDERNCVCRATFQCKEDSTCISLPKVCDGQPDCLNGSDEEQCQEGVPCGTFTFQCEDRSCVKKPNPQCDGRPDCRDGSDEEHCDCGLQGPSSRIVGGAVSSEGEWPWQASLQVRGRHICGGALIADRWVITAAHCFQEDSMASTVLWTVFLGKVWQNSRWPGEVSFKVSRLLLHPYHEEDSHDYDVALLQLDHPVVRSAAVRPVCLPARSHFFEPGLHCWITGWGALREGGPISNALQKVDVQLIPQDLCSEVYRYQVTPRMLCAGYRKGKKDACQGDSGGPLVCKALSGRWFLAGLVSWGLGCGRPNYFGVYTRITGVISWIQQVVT
Outline: (§1)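 Recombinant human matriptase (aa 596−[…]) or matriptase-2 (aa 78−811), active-site titrated with MUGB; 1 nM enzyme at room temperature in 50 mM Tris-HCl, 15 mM NaCl, pH 7.4. AMC release read at 360/441 nm. If inhibition occurred at I/E = 10, Ki came from a Morrison fit; otherwise from substrate-velocity curves fitted to the best reversible model. At least 3 runs in duplicate, mean ± SD.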

[2] = target: T2, Suppressor of tumorigenicity 14 protein (Homo sapiens, UniProt Q9Y5Y6); assay: Inhibition of human recombinant matriptase using Boc-Gln-Ala-Arg-AMC as substrate by microplate reader analysis; outline: as §1
T2 sequence (Q9Y5Y6 whole entry): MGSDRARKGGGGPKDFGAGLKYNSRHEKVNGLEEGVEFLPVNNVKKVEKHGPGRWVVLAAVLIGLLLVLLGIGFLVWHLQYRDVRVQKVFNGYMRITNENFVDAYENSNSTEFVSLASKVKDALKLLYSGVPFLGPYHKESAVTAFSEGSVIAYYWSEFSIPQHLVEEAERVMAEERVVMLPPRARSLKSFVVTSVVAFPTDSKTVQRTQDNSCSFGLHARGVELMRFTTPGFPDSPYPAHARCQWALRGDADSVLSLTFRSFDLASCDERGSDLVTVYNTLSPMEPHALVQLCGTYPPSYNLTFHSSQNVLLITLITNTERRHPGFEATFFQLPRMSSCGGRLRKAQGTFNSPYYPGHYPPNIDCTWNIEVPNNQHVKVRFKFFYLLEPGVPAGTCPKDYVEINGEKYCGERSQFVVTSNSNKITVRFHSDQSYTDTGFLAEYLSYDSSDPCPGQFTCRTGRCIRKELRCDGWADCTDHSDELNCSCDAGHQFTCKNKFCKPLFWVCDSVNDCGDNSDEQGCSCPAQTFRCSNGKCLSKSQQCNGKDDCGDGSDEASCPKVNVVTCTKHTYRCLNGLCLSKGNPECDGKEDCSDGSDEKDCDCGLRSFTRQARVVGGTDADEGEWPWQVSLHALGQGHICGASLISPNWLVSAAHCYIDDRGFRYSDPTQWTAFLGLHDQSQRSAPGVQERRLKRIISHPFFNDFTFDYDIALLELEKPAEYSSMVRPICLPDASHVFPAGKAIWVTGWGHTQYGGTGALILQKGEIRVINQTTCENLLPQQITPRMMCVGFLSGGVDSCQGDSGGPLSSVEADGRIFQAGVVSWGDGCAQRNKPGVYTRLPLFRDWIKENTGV

[3] = organism: Homo sapiens; assay: Selectivity ratio of Ki for human recombinant matriptase-2 to Ki for human recombinant matriptase
[4] = organism: Homo sapiens; assay: Selectivity ratio of Ki for human recombinant matriptase to Ki for human recombinant matriptase-2

| SMILES | Ki [1] [nM] | Ki [2] [nM] | Ratio Ki [3] | Ratio Ki [4] |
| --- | --- | --- | --- | --- |
| CC(C)C[C@H](N)C(=O)N[C@@H](CCC(N)=O)C(=O)N[C@@H](C)C(=O)N[C@@H](CCCNC(=N)N)C(=O)c1nc2ccccc2s1 | 13.5 | 0.15 | 90 | – |
| N=C(N)NCCC[C@H](NC(=O)[C@@H]1CCCN1C(=O)[C@H](CCC(N)=O)NC(=O)[C@@H](N)CCCNC(=N)N)C(=O)c1nc2ccccc2s1 | 7.8 | 0.061 | 128 | – |
| C[C@H](NC(=O)[C@H](CCC(N)=O)NC(=O)[C@@H](N)CO)C(=O)N[C@@H](CCCNC(=N)N)C(=O)c1nc2ccccc2s1 | 34.8 | 0.092 | 378 | – |
| C[C@H](NC(=O)[C@H](CCCNC(=N)N)NC(=O)[C@@H](N)CCCNC(=N)N)C(=O)N[C@@H](CCCNC(=N)N)C(=O)c1nc2ccccc2s1 | 15.4 | 0.72 | 22 | – |
| N=C(N)NCCC[C@H](NC(=O)[C@@H](N)Cc1c[nH]c2ccccc12)C(=O)N[C@@H](CCC(=O)O)C(=O)N[C@@H](CCCNC(=N)N)C(=O)c1nc2ccccc2s1 | 46.8 | 14.7 | 3 | – |
| CC(C)[C@H](NC(=O)[C@H](Cc1ccc(O)cc1)NC(=O)[C@@H](N)Cc1ccc(O)cc1)C(=O)N[C@@H](CCCNC(=N)N)C(=O)c1nc2ccccc2s1 | 2.56 | 31.5 | 0.08 | 13 |
| N=C(N)NCCC[C@H](NC(=O)[C@H](Cc1ccc(O)cc1)NC(=O)[C@H](CS)NC(=O)[C@@H](N)Cc1c[nH]c2ccccc12)C(=O)c1nc2ccccc2s1 | 1.03 | 7.98 | 0.13 | 8 |
| CC(C)C[C@H](NC(=O)[C@@H](N)CCCNC(=N)N)C(=O)N[C@@H](CO)C(=O)N[C@@H](CCCNC(=N)N)C(=O)c1nc2ccccc2s1 | 2.48 | 1.4 | 1.79 | – |
| C[C@H](NC(=O)[C@H](Cc1ccc(O)cc1)NC(=O)[C@@H](N)CCCNC(=N)N)C(=O)N[C@@H](CCCNC(=N)N)C(=O)c1nc2ccccc2s1 | 6.3 | 0.14 | 45 | – |
| C[C@H](NC(=O)[C@H](CCCCN)NC(=O)[C@@H](N)Cc1ccc(O)cc1)C(=O)N[C@@H](CCCNC(=N)N)C(=O)c1nc2ccccc2s1 | 20.8 | 0.89 | 23 | – |
| C[C@H](NC(=O)[C@H](CC(N)=O)NC(=O)[C@@H](N)CCCCN)C(=O)N[C@@H](CCCNC(=N)N)C(=O)c1nc2ccccc2s1 | 24.8 | 0.45 | 62 | – |
| CC(C)C[C@H](N)C(=O)N[C@@H](Cc1c[nH]c2ccccc12)C(=O)N[C@@H](Cc1c[nH]c2ccccc12)C(=O)N[C@@H](CCCNC(=N)N)C(=O)c1nc2ccccc2s1 | 1.98 | 3.22 | 0.63 | 2 |
| N=C(N)NCCC[C@H](NC(=O)[C@H](Cc1ccc(O)cc1)NC(=O)[C@H](CCC(N)=O)NC(=O)[C@@H](N)CCCNC(=N)N)C(=O)c1nc2ccccc2s1 | 0.74 | 0.18 | 4 | – |
| N=C(N)NCCC[C@H](NC(=O)[C@@H]1CCCN1C(=O)[C@H](CC(N)=O)NC(=O)[C@@H](N)CCCNC(=N)N)C(=O)c1nc2ccccc2s1 | 47.8 | 0.91 | 49 | – |
| N=C(N)NCCC[C@H](NC(=O)[C@H](Cc1ccccc1)NC(=O)[C@H](CCC(N)=O)NC(=O)[C@@H](N)CCCNC(=N)N)C(=O)c1nc2ccccc2s1 | 1.4 | 0.23 | 6 | – |
